Source: ChEMBL document CHEMBL1129787, “Synthesis of potent cyclic hexapeptide NK-1 antagonists. Use of a minilibrary in transforming a peptidal somatostatin receptor ligand into an NK-1 receptor ligand via a polyvalent peptidomimetic” (J Med Chem, 1996)
Non-standard residues stand in square brackets, D forms with d. Residues, ends and D or L forms follow the SMILES beside them. Phe(4-F) = N[C@@H](Cc1ccc(F)cc1)C(=O)O; 1Nal = N[C@@H](Cc1cccc2ccccc12)C(=O)O

target: Beta-2 adrenergic receptor (Homo sapiens, UniProt P07550); experiment: Binding affinity towards cloned human Beta-2 adrenergic receptor
Sequence (P07550 whole entry): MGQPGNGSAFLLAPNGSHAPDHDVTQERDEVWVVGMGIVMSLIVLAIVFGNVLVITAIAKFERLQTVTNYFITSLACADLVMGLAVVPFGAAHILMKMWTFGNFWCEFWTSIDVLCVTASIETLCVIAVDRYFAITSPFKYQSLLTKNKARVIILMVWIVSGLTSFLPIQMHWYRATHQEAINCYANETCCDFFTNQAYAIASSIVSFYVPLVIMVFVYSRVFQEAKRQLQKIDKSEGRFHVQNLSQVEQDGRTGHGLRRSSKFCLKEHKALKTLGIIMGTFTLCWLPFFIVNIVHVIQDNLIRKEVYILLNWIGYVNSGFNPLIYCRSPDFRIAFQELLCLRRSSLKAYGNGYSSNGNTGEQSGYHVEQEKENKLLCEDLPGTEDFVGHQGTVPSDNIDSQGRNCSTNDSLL

NCCCCCOC[C@H]1O[C@@H](OCCc2c[nH]c3ccccc23)[C@H](OCc2ccccc2)[C@@H](OCc2ccccc2)[C@@H]1OCc1ccccc1 and NCCCCCOC[C@H]1O[C@@H](OCCc2c[nH]c3ccccc23)[C@H](OCc2ccccc2)C[C@@H]1OCc1ccccc1 are the same in IC50: 3000 nM for the first, 3000 nM for the second.

target: Somatostatin receptor; experiment: Ability to inhibit binding of […]-CGP 23996 to somatostatin receptor on membranes from cerebral cortex; assay type: tissue-based

With NCCCCCOC[C@H]1O[C@@H](OCCc2c[nH]c3ccccc23)[C@H](OCc2ccccc2)[C@@H](OCc2ccccc2)[C@@H]1OCc1ccccc1 the IC50 was 5000 nM.

target: T1, Substance-P receptor (Homo sapiens, UniProt P25103); experiment: Inhibition of Tachykinin receptor 1
T1 sequence (P25103 whole entry): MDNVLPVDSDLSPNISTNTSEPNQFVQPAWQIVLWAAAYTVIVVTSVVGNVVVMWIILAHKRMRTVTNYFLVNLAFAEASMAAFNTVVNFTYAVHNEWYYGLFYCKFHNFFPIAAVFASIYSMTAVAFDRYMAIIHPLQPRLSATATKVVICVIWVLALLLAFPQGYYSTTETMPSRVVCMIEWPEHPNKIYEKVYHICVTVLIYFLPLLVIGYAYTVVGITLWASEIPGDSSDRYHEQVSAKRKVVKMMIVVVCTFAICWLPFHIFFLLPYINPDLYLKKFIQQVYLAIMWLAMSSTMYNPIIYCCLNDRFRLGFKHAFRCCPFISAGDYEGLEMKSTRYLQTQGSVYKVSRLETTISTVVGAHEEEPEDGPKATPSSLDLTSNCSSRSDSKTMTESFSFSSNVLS
Method in brief: (§1)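 NK-1 receptor inhibition assay. IC50 is reported in nM as the mean ± SD.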

Compared with C[C@@H](O)[C@@H]1NC(=O)[C@H](Cc2ccccc2)NC(=O)[C@@H](Cc2c[nH]c3ccccc23)NC(=O)[C@H](CC2CCCCC2)NC(=O)[C@@H]2CCCN2C(=O)[C@H](Cc2ccccc2)NC1=O, C[C@@H](O)[C@@H]1NC(=O)[C@H](Cc2ccccc2)NC(=O)[C@@H](Cc2c[nH]c3ccccc23)NC(=O)[C@H](CO)NC(=O)[C@@H]2CCCN2C(=O)[C@H](Cc2ccccc2)NC1=O is 3-fold higher in IC50: 198 nM for the first, 596 nM for the second. The first is the more potent here.

C[C@@H](O)[C@@H]1NC(=O)[C@H](CCCCN)NC(=O)[C@@H](Cc2c[nH]c3ccccc23)NC(=O)[C@H](Cc2ccccc2)NC(=O)[C@@H]2CCCN2C(=O)[C@H](Cc2ccccc2)NC1=O (cyclo(PF[dW]KTF)) and CC(C)C[C@@H]1NC(=O)[C@@H](Cc2c[nH]c3ccccc23)NC(=O)[C@H](Cc2ccccc2)NC(=O)[C@@H]2CCCN2C(=O)[C@H](Cc2ccccc2)NC(=O)[C@H]([C@@H](C)O)NC1=O cannot be ordered by IC50: over 1000 nM for the first, 2730 nM for the second.

Compared with COc1ccc(C[C@@H]2NC(=O)[C@@H](Cc3c[nH]c4ccccc34)NC(=O)[C@H](Cc3ccccc3)NC(=O)[C@@H]3CCCN3C(=O)[C@H](Cc3ccccc3)NC(=O)[C@H]([C@@H](C)O)NC2=O)cc1 (cyclo(FPF[dW]Y(Me)T)), C[C@@H](O)[C@@H]1NC(=O)[C@H](Cc2ccc(O)cc2)NC(=O)[C@@H](Cc2c[nH]c3ccccc23)NC(=O)[C@H](Cc2ccccc2)NC(=O)[C@@H]2CCCN2C(=O)[C@H](Cc2ccccc2)NC1=O (cyclo(FPF[dW]YT)) is 18-fold higher in IC50: 59 nM for the first, 1050 nM for the second. The first is the more potent here.

CC(C)[C@@H]1NC(=O)[C@H](CCCCN)NC(=O)[C@@H](Cc2c[nH]c3ccccc23)NC(=O)[C@H](Cc2ccc(O)cc2)NC(=O)[C@H](C)N(C)C(=O)[C@H](Cc2ccccc2)NC1=O [SEGLITIDE] and C[C@@H]1NC(=O)[C@@H](Cc2c[nH]c3ccccc23)NC(=O)[C@H](Cc2ccccc2)NC(=O)[C@@H]2CCCN2C(=O)[C@H](Cc2ccccc2)NC(=O)[C@H]([C@@H](C)O)NC1=O cannot be ordered by IC50: over 1000 nM for the first, 4090 nM for the second.

First: C[C@@H](O)[C@@H]1NC(=O)[C@H](Cc2ccccc2)NC(=O)[C@@H](Cc2c[nH]c3ccccc23)NC(=O)[C@H](Cc2cccc3ccccc23)NC(=O)[C@@H]2CCCN2C(=O)[C@H](Cc2ccccc2)NC1=O (cyclo([1Nal][dW]FTFP))
Second: C[C@@H](O)[C@@H]1NC(=O)[C@H](Cc2ccc(F)cc2)NC(=O)[C@@H](Cc2c[nH]c3ccccc23)NC(=O)[C@H](Cc2cccc3ccccc23)NC(=O)[C@@H]2CCCN2C(=O)[C@H](Cc2ccccc2)NC1=O (cyclo([1Nal][dW][Phe(4-F)]TFP))
The IC50 of the first is 7.5-fold higher: 15 nM for the first, 2 nM for the second.

First: C[C@H](O)[C@@H]1NC(=O)[C@H](Cc2ccccc2)NC(=O)[C@@H](Cc2c[nH]c3ccccc23)NC(=O)[C@@H](Cc2ccccc2)NC(=O)[C@@H]2CCCN2C(=O)[C@H](Cc2ccccc2)NC1=O
Second: C[C@H](O)[C@@H]1NC(=O)[C@H](Cc2ccccc2)NC(=O)[C@@H](Cc2c[nH]c3ccccc23)NC(=O)[C@H](Cc2ccccc2)NC(=O)[C@@H]2CCCN2C(=O)[C@H](Cc2ccccc2)NC1=O
The IC50 of the first is 5.2-fold higher: 496 nM for the first, 95 nM for the second.

Going from C[C@@H](O)[C@@H]1NC(=O)[C@H](Cc2ccc(F)cc2)NC(=O)[C@@H](Cc2c[nH]c3ccccc23)NC(=O)[C@H](Cc2ccccc2)NC(=O)[C@@H]2CCCN2C(=O)[C@H](Cc2ccccc2)NC1=O (cyclo(FPF[dW][Phe(4-F)]T)) to C[C@@H](O)[C@@H]1NC(=O)[C@H](Cc2ccccc2)NC(=O)[C@@H](Cc2c[nH]c3ccccc23)NC(=O)[C@H](CCc2ccccc2)NC(=O)[C@@H]2CCCN2C(=O)[C@H](Cc2ccccc2)NC1=O, the IC50 rises from 28 nM to 85 nM (3-fold).

First: C[C@@H]1NC(=O)[C@@H]2CCCN2C(=O)[C@H](Cc2ccccc2)NC(=O)[C@H]([C@@H](C)O)NC(=O)[C@H](Cc2ccccc2)NC(=O)[C@@H](Cc2c[nH]c3ccccc23)NC1=O
Second: C[C@@H](O)[C@@H]1NC(=O)[C@H](Cc2ccccc2)NC(=O)[C@@H](Cc2c[nH]c3ccccc23)NC(=O)[C@H](CC(=O)O)NC(=O)[C@@H]2CCCN2C(=O)[C@H](Cc2ccccc2)NC1=O (cyclo(D[dW]FTFP))
The IC50 of the first is 2.5-fold lower: 549 nM for the first, 1390 nM for the second.

target: T1, Substance-P receptor; experiment: Percent Inhibition against Tachykinin receptor 1 at 2 uM

C[C@@H](O)[C@@H]1NC(=O)[C@H](Cc2ccccc2)NC(=O)[C@@H](Cc2c[nH]c3ccccc23)NC(=O)[C@@H]2CCCN2C(=O)[C@@H]2CCCN2C(=O)[C@H](Cc2ccccc2)NC1=O showed an inhibition of 51%.

target: T1, Substance-P receptor; experiment: Binding affinity towards Tachykinin receptor 1; method in brief: as §1

Going from CC(=O)NCCCCCOC[C@H]1O[C@@H](OCCc2c[nH]c3ccccc23)[C@H](OCc2ccccc2)[C@@H](OCc2ccccc2)[C@@H]1OCc1ccccc1 to NCCCCCOC[C@H]1O[C@@H](OCCc2c[nH]c3ccccc23)[C@H](OCc2ccccc2)C[C@@H]1OCc1ccccc1, the IC50 rises from 60 nM to 180 nM (3-fold).

target: Somatostatin receptor; experiment: Ability to inhibit binding of […]-CGP 23996 to somatostatin receptor on membranes from pituitary

NCCCCCOC[C@H]1O[C@@H](OCCc2c[nH]c3ccccc23)[C@H](OCc2ccccc2)[C@@H](OCc2ccccc2)[C@@H]1OCc1ccccc1 showed an IC50 of 5000 nM.
